ChEMBL document CHEMBL5252539, “In vitro biological evaluation of new antimycobacterial salicylanilide-tuftsin conjugates” (Eur J Med Chem, 2017)
In brackets after ≈: the same amount, converted by molar mass. Activity calls are given as the source filed them. No cut-off for these calls is given here. *1 amine or outer side, *2 acyl side, *3 side chain or, on linkers, in order; H or OH if unused. Where a SMILES comes first, the peptide text is derived from it. [ ]: non-standard residue; d: D form. The star is where a group is joined. X4 = O=C(Nc1ccc(C(F)(F)F)cc1)c1cc(/C=N\OCC(=O)*)ccc1O; X2 = C/C(=N\OCC(=O)*)c1ccc(NC(=O)c2cc(Br)ccc2O)cc1; X1 = C/C(=N\OCC(=O)[*:2])c1ccc(N[*:1])cc1; Benzoyl(5-Br-2-OH) = O=C(c1cc(Br)ccc1O)*; Palmitoyl = CCCCCCCCCCCCCCCC(=O)*; Decanoyl = CCCCCCCCCC(=O)*; Butyryl = CCCC(=O)*

What was measured:
[1] = tested on: Mycobacterium tuberculosis; assay: Antimycobacterial activity against Mycobacterium tuberculosis H37Rv ATCC 27294 assessed as reduction in colony forming unit after 28 days by serial dilution method; type: functional, organism-based; conditions: time 28.0 day
Procedure, shortened: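 After the 4-week MIC incubation in Sula semisynthetic medium (pH 6.5), growth inhibition confirmed by plating on Löwenstein-Jensen solid medium and counting colony forming units.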

[2] = tested on: Mycobacteroides abscessus; assay: Antimycobacterial activity against Mycobacterium abscessus ATCC 19977 assessed as reduction in colony forming unit after 7 days by serial dilution method; type: functional, organism-based; conditions: time 7.0 day
Procedure, shortened: (§1)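 MIC determined in Sula semisynthetic medium, pH 6.5, 1 week incubation. Growth inhibition confirmed by plating on Löwenstein-Jensen solid medium and counting CFU. Bacteria inoculated without drug served as growth control.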

[3] = tested on: MONO-MAC-6; assay: Cytostatic activity against human MONO-MAC-6 cells assessed as reduction in cell viability incubated for 24 hrs by MTT assay; type: functional, cell-based; conditions: MONO-MAC-6, 24 h
Procedure, shortened: (§2)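 MTT viability assay after 24 h exposure of MonoMac6 human monocytic cells or HepG2 human hepatocellular carcinoma cells. Top concentration 200 μM. IC50 taken from dose-response curves as the concentration reducing viability to 50% of maximal.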

[4] = tested on: HepG2; assay: Cytostatic activity against human HepG2 cells assessed as reduction in cell viability incubated for 24 hrs by MTT assay; type: functional, cell-based; conditions: HepG2, 24 h; procedure, shortened: as §2
[5] = Selectivity index, ratio of IC50 for cytostatic activity against human MONO-MAC-6 cells to MIC for antimycobacterial activity against Mycobacterium tuberculosis H37Rv ATCC 27294; type: toxicity, cell-based; conditions: read-out: Selectivity Index
Procedure, shortened: (§3)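 MTT assay on MonoMac6 or HepG2 cells after 24 h exposure, top concentration 200 µM. SI = IC50 (µM)/MIC (µM) against H37Rv from the 4-week Sula medium assay.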

[6] = Selectivity index, ratio of IC50 for cytostatic activity against human HepG2 cells to MIC for antimycobacterial activity against Mycobacterium tuberculosis H37Rv ATCC 27294; type: toxicity, cell-based; conditions: read-out: Selectivity Index; procedure, shortened: as §3
[7] = tested on: Mycobacterium tuberculosis; assay: […] antimycobacterial activity against Mycobacterium tuberculosis H37Rv ATCC 27294 infected in human MONO-MAC-6 cells assessed as reduction in colony forming unit at 125 uM for 6 days by colony counting based analysis; type: functional, organism-based; conditions: time 6.0 day
Procedure, shortened: (§4)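 MonoMac6 monolayers infected with H37Rv, then treated with compound at 125 or 250 µM for 3 days. Treatment repeated with fresh compound solution for another 3 days. Intracellular bacteria quantified as CFU against untreated infected cells.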

[8] = tested on: Mycobacterium tuberculosis; assay: […] antimycobacterial activity against Mycobacterium tuberculosis H37Rv ATCC 27294 infected in human MONO-MAC-6 cells assessed as reduction in colony forming unit at 250 uM for 6 days by colony counting based analysis; type: functional, organism-based; conditions: time 6.0 day; procedure, shortened: as §4
[9] = tested on: Mycobacterium tuberculosis; assay: Antimycobacterial activity against Mycobacterium tuberculosis H37Rv ATCC 27294 assessed as reduction in bacterial growth after 21 days by serial dilution method; type: functional; conditions: H37Rv ATCC 27294, 504 h, time 21 day
Procedure, shortened: (§5)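 Broth MIC in Sula semisynthetic medium, pH 6.5; 4-week incubation, with 21-day values […] where indicated. Drug-free inoculated bacteria served as growth control. MIC also expressed as drug content (µg/mL) = MIC (µM) × average SAL molar mass × number of SAL per conjugate / 1000.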

[10] = tested on: Mycobacterium tuberculosis; assay: Antimycobacterial activity against Mycobacterium tuberculosis H37Rv ATCC 27294 assessed as reduction in bacterial growth after 28 days by serial dilution method; type: functional; conditions: H37Rv ATCC 27294, 672 h, time 28 day; procedure, shortened: as §5
[11] = tested on: Mycobacteroides abscessus; assay: Antimycobacterial activity against Mycobacterium abscessus ATCC 19977 assessed as reduction in bacterial growth after 7 days by serial dilution method; type: functional; conditions: ATCC 19977, 168 h, time 7 day; procedure, shortened: as §1
[12] = Cytotoxicity against mouse bone marrow derived macrophages assessed as reduction in cell viability incubated for 48 hrs by MTT assay; type: toxicity, cell-based, Macrophage
Procedure, shortened: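 Murine bone marrow-derived macrophages exposed for 48 h, viability by MTT. Highest concentration tested 100 µM. IC50 taken from dose-response curves.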

[13] = Selectivity index, ratio of IC50 for cytotoxicity against mouse bone marrow derived macrophages to MIC for antimycobacterial activity against Mycobacterium tuberculosis H37Rv ATCC 27294; type: toxicity; conditions: read-out: Selectivity Index
Procedure, shortened: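 Murine bone marrow-derived macrophages exposed for 48 h, top concentration 100 µM. Viability read by MTT and IC50 taken from dose-response curves. SI = IC50/MIC against H37Rv.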

[14] = Retention time of the compound by RP-HPLC analysis; type: physicochemical
Procedure, shortened: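 Analytical RP-HPLC on a C18 column (5 μm, 100 Å, 4.6 × 150 mm). Eluent A 0.1% TFA in water, eluent B 0.1% TFA in acetonitrile-water 80:20. Gradient 0% B for 5 min, to 60% B at 15 min, to 100% B at 25 min. Flow 1 mL/min, detection at 220 nm.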

[15] = Stability in rat liver lysosomal homogenate assessed as drug degradation at 50 uM and measured upto 24 hrs by HPLC-MS analysis; type: ADME, subcellular, Lysosome; conditions: tissue homogenate
Procedure, shortened: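 Conjugates incubated in rat liver lysosomal homogenate. Reaction mixtures sampled at 5 min, 1 h, 2 h, 4 h, 8 h and 24 h and analysed by HPLC-MS (chromatograms and mass spectra) to identify intact conjugate, fragments and cleavage sites.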

Row | Compound | Activity [1] | Activity [2] | IC50 [3] | IC50 [4] | selectivity ratio [5] | selectivity ratio [6] | Activity [7] | Activity [8] | MIC [9] | MIC [10] | MIC [11] | IC50 at 48 h [12] | selectivity ratio [13] | Retention_time [14] | Stability [15]
1 | C/C(=N\OCC(=O)N[C@H](C(=O)O)[C@@H](C)O)c1ccc(NC(=O)c2cc(Br)ccc2O)cc1 | Active | Active | > 200 µM | > 200 µM | > 0.5 | > 0.5 | Active | Active | 394 µM (≈ 200 µg/mL) | – | – | – | – | – | –
2 | CC(=O)c1ccc(NC(=O)c2cc(Br)ccc2O)cc1 | Active | Active | 18.6 µM | 15.9 µM | 2.5 | 2.1 | – | – | – | 7.5 µM (≈ 2.51 µg/mL) | 59.8 µM (≈ 20 µg/mL) | 76.5 µM | 10.2 | – | –
3 | C/C(=N\OCC(=O)NCC(=O)O)c1ccc(NC(=O)c2cc(Br)ccc2O)cc1 | Active | Active | > 200 µM | > 200 µM | > 0.9 | > 0.9 | Active | Active | 215 µM (≈ 100 µg/mL) | – | – | – | – | – | –
4 | C[C@@H](O)[C@H](NC(=O)CNC(=O)[C@H](CCCCN)NC(=O)[C@@H]1CCCN1C(=O)[C@H](CCCCN)NC(=O)[C@@H](NC(=O)CNC(=O)[C@H](CCCCN)NC(=O)[C@@H]1CCCN1C(=O)[C@H](CCCCN)NC(=O)[C@@H](NC(=O)CNC(=O)[C@H](CCCCN)NC(=O)[C@@H]1CCCN1C(=O)[C@H](CCCCN)NC(=O)[C@@H](NC(=O)CO/N=C\c1ccc(O)c(C(=O)Nc2ccc(C(F)(F)F)cc2)c1)[C@@H](C)O)[C@@H](C)O)[C@@H](C)O)C(=O)N[C@@H](CCCCN)C(=O)N1CCC[C@H]1C(=O)N[C@@H](CCCCN)C(=O)NCC(N)=O (X4-TKPKGTKPKGTKPKGTKPKG-NH2) | Active | Active | > 200 µM | > 200 µM | > 2.4 | > 2.4 | Active | Active | 82.4 µM (≈ 200 µg/mL) | – | 41.2 µM (≈ 100 µg/mL) | – | – | – | –
5 | CCCC(=O)NCCCC[C@H](NC(=O)[C@@H]1CCCN1C(=O)[C@H](CCCCN)NC(=O)[C@@H](NC(=O)CO/N=C(\C)c1ccc(NC(=O)c2cc(Br)ccc2O)cc1)[C@@H](C)O)C(=O)NCC(=O)N[C@H](C(=O)N[C@@H](CCCCN)C(=O)N1CCC[C@H]1C(=O)N[C@@H](CCCCN)C(=O)NCC(=O)N[C@H](C(=O)N[C@@H](CCCCN)C(=O)N1CCC[C@H]1C(=O)N[C@@H](CCCCN)C(=O)NCC(=O)N[C@H](C(=O)N[C@@H](CCCCN)C(=O)N1CCC[C@H]1C(=O)N[C@@H](CCCCN)C(=O)NCC(N)=O)[C@@H](C)O)[C@@H](C)O)[C@@H](C)O ({Benzoyl(5-Br-2-OH)}-[X1]TKPK(Butyryl)GTKPKGTKPKGTKPKG-NH2) | Active | Active | > 200 µM | 81.6 µM | > 3.2 | 1.3 | Active | Active | – | 63.4 µM (≈ 160 µg/mL) | 79.3 µM (≈ 200 µg/mL) | – | – | 14.7 min | –
6 | CCCCCCCCCC(=O)NCCCC[C@H](NC(=O)[C@@H]1CCCN1C(=O)[C@H](CCCCN)NC(=O)[C@@H](NC(=O)CO/N=C(\C)c1ccc(NC(=O)c2cc(Br)ccc2O)cc1)[C@@H](C)O)C(=O)NCC(N)=O ({Benzoyl(5-Br-2-OH)}-[X1]TKPK(Decanoyl)G-NH2) | Active | Active | 72.6 µM | 55.8 µM | 0.4 | 0.3 | Active | Active | 186 µM (≈ 200 µg/mL) | – | 186 µM (≈ 200 µg/mL) | – | – | – | Unstable
7 | CCCCCCCCCCCCCCCC(=O)NCCCC[C@H](NC(=O)[C@@H]1CCCN1C(=O)[C@H](CCCCN)NC(=O)[C@@H](NC(=O)CO/N=C(\C)c1ccc(NC(=O)c2cc(Br)ccc2O)cc1)[C@@H](C)O)C(=O)NCC(N)=O ({Benzoyl(5-Br-2-OH)}-[X1]TKPK(Palmitoyl)G-NH2) | Active | Active | 53.8 µM | 23.2 µM | 0.3 | 0.1 | Active | Active | 173 µM (≈ 200 µg/mL) | – | 173 µM (≈ 200 µg/mL) | – | – | – | Unstable
8 | C/C(=N\OCC(=O)NCCCC[C@H](NC(=O)[C@@H]1CCCN1C(=O)[C@H](CCCCN)NC(=O)[C@@H](NC(=O)CO/N=C(\C)c1ccc(NC(=O)c2cc(Br)ccc2O)cc1)[C@@H](C)O)C(=O)NCC(=O)N[C@H](C(=O)N[C@@H](CCCCN)C(=O)N1CCC[C@H]1C(=O)N[C@@H](CCCCN)C(=O)NCC(=O)N[C@H](C(=O)N[C@@H](CCCCN)C(=O)N1CCC[C@H]1C(=O)N[C@@H](CCCCN)C(=O)NCC(=O)N[C@H](C(=O)N[C@@H](CCCCN)C(=O)N1CCC[C@H]1C(=O)N[C@@H](CCCCN)C(=O)NCC(N)=O)[C@@H](C)O)[C@@H](C)O)[C@@H](C)O)c1ccc(NC(=O)c2cc(Br)ccc2O)cc1 ({Benzoyl(5-Br-2-OH)}-[X1]TKPK(X2)GTKPKGTKPKGTKPKG-NH2) | Active | Active | 39.1 µM | 79.7 µM | 0.9 | 1.9 | inactive | Active | – | 42.2 µM (≈ 120 µg/mL) | 70.4 µM (≈ 200 µg/mL) | – | – | 16.3 min | Unstable
9 | C/C(=N\OCC(=O)N[C@H](C(=O)N[C@@H](CCCCN)C(=O)N1CCC[C@H]1C(=O)N[C@@H](CCCCN)C(=O)NCC(=O)N[C@H](C(=O)N[C@@H](CCCCN)C(=O)N1CCC[C@H]1C(=O)N[C@@H](CCCCN)C(=O)NCC(N)=O)[C@@H](C)O)[C@@H](C)O)c1ccc(NC(=O)c2cc(Br)ccc2O)cc1 ({Benzoyl(5-Br-2-OH)}-[X1]TKPKGTKPKG-NH2) | Active | Active | > 200 µM | > 200 µM | > 1.1 | > 1.1 | Active | Active | – | 175 µM (≈ 250 µg/mL) | 56 µM (≈ 80.1 µg/mL) | – | – | 14.9 min | Unstable
10 | CCCCCCCCCCCCCCCC(=O)NCCCC[C@H](NC(=O)[C@@H]1CCCN1C(=O)[C@H](CCCCN)NC(=O)[C@@H](NC(=O)CNC(=O)[C@H](CCCCN)NC(=O)[C@@H]1CCCN1C(=O)[C@H](CCCCN)NC(=O)[C@@H](NC(=O)CNC(=O)[C@H](CCCCN)NC(=O)[C@@H]1CCCN1C(=O)[C@H](CCCCN)NC(=O)[C@@H](NC(=O)CO/N=C(\C)c1ccc(NC(=O)c2cc(Br)ccc2O)cc1)[C@@H](C)O)[C@@H](C)O)[C@@H](C)O)C(=O)NCC(=O)N[C@H](C(=O)N[C@@H](CCCCN)C(=O)N1CCC[C@H]1C(=O)N[C@@H](CCCCN)C(=O)NCC(N)=O)[C@@H](C)O ({Benzoyl(5-Br-2-OH)}-[X1]TKPKGTKPKGTKPK(Palmitoyl)GTKPKG-NH2) | Active | Active | 20.9 µM | 40.4 µM | 0.3 | 0.5 | Active | Active | 74.3 µM (≈ 200 µg/mL) | – | 74.3 µM (≈ 200 µg/mL) | – | – | 17.3 min | Unstable
